# Tests used:
# HEL = assay: Cytotoxicity against human HEL cells assessed as reduction in cell viability incubated for 48 hrs by MTT assay; assay type: functional, cell-based
# Outline: (§1)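 MTT viability after 48 h exposure. Cells (1×10^4/well) were allowed 24 h at 37 °C before dosing. Leukemia lines were grown in RPMI and breast lines in high-glucose DMEM, each with 5% FBS under 5% CO2. MTT was added for 4 h, formazan dissolved in DMSO, and absorbance read at 490 nm. Triplicate wells; values averaged over at least 3 independent experiments.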
# K562 = assay: Cytotoxicity against human K562 cells assessed as reduction in cell viability incubated for 48 hrs by MTT assay; assay type: functional, cell-based; conditions: K562, 48 h; outline: as §1
# MDA-MB-231 = assay: Cytotoxicity against human MDA-MB-231 cells assessed as reduction in cell viability incubated for 48 hrs by MTT assay; assay type: functional, cell-based; conditions: MDA-MB-231, 48 h; outline: as §1
# MCF7 = assay: Cytotoxicity against human MCF-7 cells assessed as reduction in cell viability incubated for 48 hrs by MTT assay; assay type: functional, cell-based; conditions: MCF7, 48 h; outline: as §1
# [1] = Inhibition of AKT (unknown origin) by ELISA assay; parameters: species or system Homo sapiens
# Outline: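 Akt kinase activity kit run per the manufacturer's protocol. Akt source was lysate of compound-treated human leukemia HEL cells, purified on a Mono Q anion-exchange column before the kinase measurement. HEL cells were grown in RPMI with 5% FBS at 37 °C and 5% CO2. The value is reported as an IC50.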
Structure (SMILES),IC50 (HEL) [µM],IC50 (K562) [µM],IC50 (MDA-MB-231) [µM],IC50 (MCF7) [µM],IC50 [1] [µM]
COc1ccc2cc1Oc1ccc(cc1)C[C@H]1c3cc(c(OC)cc3CCN1C)Oc1c(OC(=O)c3ccc(Cl)cc3)c(OC)cc3c1[C@H](C2)N(C)CC3,2.81,2.8,7.55,8.63,
COc1ccc2cc1Oc1ccc(cc1)C[C@H]1c3cc(c(OC)cc3CCN1C)Oc1c(OC(=O)/C=C/c3ccccc3)c(OC)cc3c1[C@H](C2)N(C)CC3,10.2,9.43,7.9,16.1,
COc1ccc2cc1Oc1ccc(cc1)C[C@H]1c3cc(c(OC)cc3CCN1C)Oc1c(OC(=O)CCCCl)c(OC)cc3c1[C@H](C2)N(C)CC3,7.86,6.55,8.68,12.4,
COc1ccc2cc1Oc1ccc(cc1)C[C@H]1c3cc(c(OC)cc3CCN1C)Oc1c(OC(=O)c3ccc(Br)cc3)c(OC)cc3c1[C@H](C2)N(C)CC3,2.31,3.06,5.58,6.84,
COc1ccc2cc1Oc1ccc(cc1)C[C@H]1c3cc(c(OC)cc3CCN1C)Oc1c(OC)c(OC)cc3c1[C@H](C2)N(C)CC3 [FANCHININ],19.7,6.43,18.4,19.6,
CC[C@]1(O)C[C@@H]2CN(CCc3c([nH]c4ccccc34)[C@@](C(=O)OC)(c3cc4c(cc3OC)N(C)[C@H]3[C@@](O)(C(=O)OC)[C@H](OC(C)=O)[C@]5(CC)C=CCN6CC[C@]43[C@@H]65)C2)C1 [VINBLASTINE],16,9.49,17.7,37.5,
COc1ccc2cc1Oc1ccc(cc1)C[C@H]1c3cc(c(OC)cc3CCN1C)Oc1c(OC(=O)c3ccc(Cl)cc3Cl)c(OC)cc3c1[C@H](C2)N(C)CC3,10.2,6.11,28,> 100,
COc1ccc2cc1Oc1ccc(cc1)C[C@H]1c3cc(c(OC)cc3CCN1C)Oc1c(OC(=O)C=C(C)C)c(OC)cc3c1[C@H](C2)N(C)CC3,5.16,5.39,10.3,> 100,
C=CC(=O)Oc1c(OC)cc2c3c1Oc1cc4c(cc1OC)CCN(C)[C@H]4Cc1ccc(cc1)Oc1cc(ccc1OC)C[C@@H]3N(C)CC2,4.27,6.77,5.03,7.28,
COc1ccc2cc1Oc1ccc(cc1)C[C@H]1c3cc(c(OC)cc3CCN1C)Oc1c(OC(=O)N3CCCOC3)c(OC)cc3c1[C@H](C2)N(C)CC3,40.2,15.9,15.1,25.2,
CCCCCC(=O)Oc1c(OC)cc2c3c1Oc1cc4c(cc1OC)CCN(C)[C@H]4Cc1ccc(cc1)Oc1cc(ccc1OC)C[C@@H]3N(C)CC2,21,13.3,11.3,12,
COc1ccc2cc1Oc1ccc(cc1)C[C@H]1c3cc(c(OC)cc3CCN1C)Oc1c(OC(=O)CCl)c(OC)cc3c1[C@H](C2)N(C)CC3,10.8,12.3,10,30.1,
COc1ccc2cc1Oc1ccc(cc1)C[C@H]1c3cc(c(OC)cc3CCN1C)Oc1c(OC(=O)C(Cl)(Cl)Cl)c(OC)cc3c1[C@H](C2)N(C)CC3,3.54,3.3,4.05,7.14,
COc1ccc2cc1Oc1ccc(cc1)C[C@H]1c3cc(c(OC)cc3CCN1C)Oc1c(OC(=O)c3ccc(Cl)c(Cl)c3)c(OC)cc3c1[C@H](C2)N(C)CC3,4.56,8.52,18.3,10.8,
C=CCCCCCCCCC(=O)Oc1c(OC)cc2c3c1Oc1cc4c(cc1OC)CCN(C)[C@H]4Cc1ccc(cc1)Oc1cc(ccc1OC)C[C@@H]3N(C)CC2,15.7,10.4,13,8.57,
CCN(C)C(=O)Oc1c(OC)cc2c3c1Oc1cc4c(cc1OC)CCN(C)[C@H]4Cc1ccc(cc1)Oc1cc(ccc1OC)C[C@@H]3N(C)CC2,3.46,5.89,9.89,20.6,
COc1ccc2cc1Oc1ccc(cc1)C[C@H]1c3cc(c(OC)cc3CCN1C)Oc1c(OC(=O)c3cccc4ccccc34)c(OC)cc3c1[C@H](C2)N(C)CC3,3.46,4.59,16.5,8.19,
COc1ccc2cc1Oc1ccc(cc1)C[C@H]1c3cc(c(OC)cc3CCN1C)Oc1c(OC(=O)c3ccccc3Cl)c(OC)cc3c1[C@H](C2)N(C)CC3,3.22,3.58,5.41,6.26,
COc1ccc2cc1Oc1ccc(cc1)C[C@H]1c3cc(c(OC)cc3CCN1C)Oc1c(O)c(OC)cc3c1[C@H](C2)N(C)CC3 [FANGCHINOLINE],22.7,5.94,58.6,17.4,> 20
COc1ccc2cc1Oc1ccc(cc1)C[C@H]1c3cc(c(OC)cc3CCN1C)Oc1c(OC(=O)C3CC3)c(OC)cc3c1[C@H](C2)N(C)CC3,21.3,17.5,13.5,> 100,
COc1ccc2cc1Oc1ccc(cc1)C[C@H]1c3cc(c(OC)cc3CCN1C)Oc1c(OC(=O)c3c(Cl)cc(Cl)cc3Cl)c(OC)cc3c1[C@H](C2)N(C)CC3,7.65,7.6,23,18.2,
CCN(CC)C(=O)Oc1c(OC)cc2c3c1Oc1cc4c(cc1OC)CCN(C)[C@H]4Cc1ccc(cc1)Oc1cc(ccc1OC)C[C@@H]3N(C)CC2,2.98,3.74,9.04,23.7,
COc1ccc2cc1Oc1ccc(cc1)C[C@H]1c3cc(c(OC)cc3CCN1C)Oc1c(OC(=O)c3cccc(Cl)c3)c(OC)cc3c1[C@H](C2)N(C)CC3,4.26,3.79,8.03,4.42,
COc1ccc2cc1Oc1ccc(cc1)C[C@H]1c3cc(c(OC)cc3CCN1C)Oc1c(OC(=O)C(C)(C)C)c(OC)cc3c1[C@H](C2)N(C)CC3,3.73,4.03,8.56,7.69,
COc1ccc2cc1Oc1ccc(cc1)C[C@H]1c3cc(c(OC)cc3CCN1C)Oc1c(OC(=O)CBr)c(OC)cc3c1[C@H](C2)N(C)CC3,25.9,14.3,17.8,22.1,
COc1ccc2cc1Oc1ccc(cc1)C[C@H]1c3cc(c(OC)cc3CCN1C)Oc1c(OC(=O)N3c4ccccc4Sc4ccccc43)c(OC)cc3c1[C@H](C2)N(C)CC3,17.6,12.4,10.1,20.7,
COc1ccc2cc1Oc1ccc(cc1)C[C@H]1c3cc(c(OC)cc3CCN1C)Oc1c(OC(=O)CCCl)c(OC)cc3c1[C@H](C2)N(C)CC3,4.84,6.47,9.47,18.8,
